Laboratory results as given in ChEMBL document CHEMBL1123118, “Substrate probes for the mechanism of aromatic hydroxylation catalyzed by cytochrome P-450: selectively deuterated analogues of warfarin” (J Med Chem, 1985).

Legend:
Rattus norvegicus [1] = species on record: Rattus norvegicus; test: Compound incubated with microsomal preparations from beta-naphthoflavone-treated male rats with the substrate rac 7-D and the amount of deuterium retained was reported after reincubation followed by normal workup; assay type: ADME
Rattus norvegicus [2] = species on record: Rattus norvegicus; test: Amount of deuterium retained was reported after normal workup in beta-naphthoflavone-treated male rats with the substrate rac 7-D; assay type: ADME, organism-based
In short: (§1)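 Liver microsomes from male Sprague-Dawley rats (140–160 g), untreated or pretreated with phenobarbital or β-naphthoflavone; protein set to 10 mg/mL. The 1-mL mix held substrate, an NADP+/glucose 6-phosphate/MgCl2 cofactor solution, glucose-6-phosphate dehydrogenase and microsomes in 0.05 M phosphate pH 7.4. It ran 10 min at 37 °C, in duplicate. Hydroxywarfarins were measured by capillary GC-MS, and % deuterium retention was calculated as product over substrate incorporation.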

Rattus norvegicus [3] = species on record: Rattus norvegicus; test: Compound incubated with microsomal preparations from phenobarbital treated male rats with the substrate rac 8-D and the amount of deuterium retained was reported after normal workup; assay type: ADME; in short: as §1
Rattus norvegicus [4] = species on record: Rattus norvegicus; test: Amount of deuterium retained was reported after reincubation followed by normal workup in phenobarbital treated male rats; assay type: ADME, organism-based
Rattus norvegicus [5] = species on record: Rattus norvegicus; test: Amount of deuterium retained was reported after normal workup in rats; assay type: ADME, organism-based; in short: as §1
Rattus norvegicus [6] = species on record: Rattus norvegicus; test: Amount of deuterium retained was reported after reincubation followed by normal workup in phenobarbital treated male rats with rac 8-D; assay type: ADME, organism-based

| SMILES | Deuterium retention (Rattus norvegicus [1]) [%] | Deuterium retention (Rattus norvegicus [2]) [%] | Deuterium retention (Rattus norvegicus [3]) [%] | Deuterium retention (Rattus norvegicus [4]) [%] | Deuterium retention (Rattus norvegicus [5]) [%] | Deuterium retention (Rattus norvegicus [6]) [%] |
| --- | --- | --- | --- | --- | --- | --- |
| CC(=O)CC(c1ccccc1)c1c(O)oc2cc(O)ccc2c1=O (centres undefined) | 50 | 52 | 84 | 76 | 76 | 83 |
| CC(=O)CC(c1ccccc1)c1c(O)oc2ccc(O)cc2c1=O (centres undefined) | 84 | 84 | 90 | 65 | 66 | 89 |
| CC(=O)CC(c1ccc(O)cc1)c1c(O)oc2ccccc2c1=O (centres undefined) | 83 | 86 | 92 | 85 | 84 | 91 |
| CC(=O)CC(c1ccccc1)c1c(O)oc2c(O)cccc2c1=O (centres undefined) | 76 | 76 | 58 | 83 | 82 | 58 |
